Shown are actives, neighbours in structure and some others; about 3% of the full set was active somewhere.
CaV13 ICDI inh: Disruptors of the CACNA1D IQ motif to Ca2+-dependent inactivation inhibitor domain association, primary screening, Förster resonance energy transfer in intact living … | inhibition, % at 12.3 µM | HEK cells, CFP/YFP FRET ICDI-IQ, plate reader, 10 min; percent FRET-ratio fall versus neutral wells | 340,000 tested, 0.098% active;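 active = mean replicate inhibition of at least 30% and at least 1% of replicates passing that level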;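 also: 0% = median of the neutral control wells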
PvdQ acylase: blocks Pseudomonas aeruginosa PvdQ acylase activity; purified PvdQ acylase, fluorescence plate reader; inhibition, % at 10 µM; 340,000 tested, 0.063% active; AID 488965; in the data active = inhibition above about 30%, passing the limit was not always enough;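 also: 0% = vehicle neutral wells and 100% = reference inhibitor wells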
T cruzi repl: blocks replication of Trypanosoma cruzi; 300,000 tested, 1.4% active; T. cruzi beta-gal in NIH3T3, luminescence, 90 h; inhibition, % (test concentration not listed);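 active = mean inhibition across valid replicates above about 55%, limit read from the data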;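 also: signal also drops with host cell toxicity which is not excluded here; 0% = plate median of DMSO wells and 100% = zero luminescence signal; higher percent means less beta-gal luminescence so fewer parasites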
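Material: NIH/3T3 host cells with β-galactosidase reporter T. cruzi; Input: 5,000 host fibroblasts per well; Medium: DMEM, 2% fetal bovine serum; Compound: 50 nL DMSO compound solution per well; Schedule: 3 h host attachment, then at least 90 h co-culture; Detection: luminescent β-galactosidase signal after 60 min lysis.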
PfHsp90 set2: inhibits growth of yeast expressing Plasmodium falciparum Hsp90; S. cerevisiae expressing PfHsp90, BacTiter-Glo ATP, 48 h; yeast lacking PDR1 and PDR3 efflux regulators; inhibition, % at 9.4 µM; 310,000 tested, 0.32% active; AID 504621;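 active = every replicate shows inhibition above about 80%, whatever the replicate mean, limit read from the data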;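 also: 0% = DMSO neutral controls and 100% = 20 µM radicicol positive controls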
HSF1 activator: increases HSF-1 driven luciferase reporter signal; NIH3T3-HGL HSF-1 luciferase reporter, MG132, 8 h; 100% = twice DMSO control signal; activation, % at 9 µM; 300,000 tested, 1.7% active;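 active = mean replicate activation of at least 50% with a set share of replicates each reaching 50%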;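 also: 0% = median of the neutral control wells and 100% = twice that signal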
N-glyco inh: blocks N-linked glycosylation in D54 reporter cells | D54 ERlucT glycosylation luciferase reporter, 24 h; percent of 100 nM tunicamycin response | reporter increase, % at 12.5 µM | 360,000 tested, 0.23% active | AID 588692;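 active = mean luciferase reporter signal, scaled so untreated is 0 and the glycosylation-blocking control 100, at or above a set limit in every replicate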;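 also: luciferase carries N-glycosylation sites so blocking glycosylation raises the light; 0% = median of neutral control wells and 100% = median of 100 nM tunicamycin wells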
The depositor's hits bear a star; · = no result given; + = active, no number.

SMILES | CaV13 ICDI inh | PvdQ acylase | T cruzi repl | PfHsp90 set2 | HSF1 activator | N-glyco inh
COc1ccccc1C=NN=C(NN=Cc1ccccc1OC)NN=Cc1ccccc1OC | -11 | 1 | · | 9 | · | -2
CC(=O)N=C(N)Sc1nc2ccccc2[nH]1 | -6 | -9 | -16 | 12 | 25 | -1
S=C(NCCc1ccccc1)N1CCn2cccc2C1c1cccnc1 (centres undefined) | -1 | -12 | 68* | 25 | 16 | 3
COc1ccccc1OCC(O)Cn1c(=N)n(Cc2ccccc2)c2ccccc21 (centres undefined) | -8 | -10 | 37 | 1 | 7 | -1
O=C(C(=O)N1CCN(C(=O)C2CCC2)CC1)c1cccc(C(F)(F)F)c1 | -12 | · | · | · | · | ·
O=C(NCc1ccc(Cl)c(Cl)c1)c1cc(C2CCCCN2C(=O)c2ccccc2)on1 (centres undefined) | -10 | · | · | · | · | -4
CCCCOCCCNC(=O)C[C@H]1C[C@@]2(C(=O)OC)C(=C[C@H](C3CCCC3)O[C@@H]2C)N(Cc2ccccc2)C1=O | -8 | · | · | · | · | ·
COc1ccc(N2CCN(C(CNC(=O)C(=O)NCCCn3ccnc3)c3cccnc3)CC2)cc1 (centres undefined) | -4 | -7 | 63* | 4 | -3 | -1
COc1ccc(CCn2c(-c3cc([N+](=O)[O-])cc([N+](=O)[O-])c3)nc3nc4ccccc4nc32)cc1 | -5 | -6 | 57* | -11 | -2 | 4
COc1ccc(CN2[C@@H](CC(C)=O)c3ccc(/C=C/C(C)=O)cc3S2(=O)=O)cc1 | -9 | -6 | 0 | · | 10 | 10
Cc1cc2c(ncn2C)c(NS(=O)(=O)c2cc(Cl)ccc2Cl)c1C | -6 | -2 | -1 | · | 140* | -2
CN1CCN(C2Cc3ccccc3Sc3ccc(Cl)cc32)CC1 (centres undefined) | -5 | -8 | · | 0 | · | -1
Fc1cccc(/C=N/Nc2nc3ccccc3[nH]2)c1 | 4 | · | 28 | · | 31 | ·
N#C/C(=C/c1ccc(N2CCCCCC2)o1)c1ccc(Cl)cc1 | · | 4 | 65* | 104* | 93* | 17
O=C1C2C3C=CC(C4CC34)C2C(=O)N1Cc1ccco1 (centres undefined) | -21 | 41* | 0 | -3 | -2 | 0
Clc1ccccc1C1=CC(c2ccco2)n2ncnc2N1 (centres undefined) | + | -5 | -10 | -10 | -2 | 0
Cc1cc(C)c(C#N)c(SCc2nnc(-c3ccccc3[N+](=O)[O-])o2)n1 | -5 | -5 | 69* | 7 | 36 | -11
O=C(NCCCCc1ccccc1)c1cccc([N+](=O)[O-])c1 | 2 | 7 | 21 | -3 | -11 | -4
Cc1c(C(=O)OCC(C)(C)CN(C)C)oc2ccccc12 | -5 | -14 | 8 | 14 | 15 | -2
CCn1c(CSc2nc3ccccc3s2)nc2ccccc21 | -6 | 2 | 5 | -23 | 76* | -1
O=C(c1ccc(COc2ccc(Cl)cc2)cc1)N1CCCCC1 | 9 | 10 | 26 | -6 | 54* | 0
COc1ccc(OCc2cc(C(=O)N3CCSCC3)no2)c(Cl)c1 | -10 | -9 | -8 | 5 | 33 | ·
COc1ccc(CC(=O)NCC(=O)Nc2ccccc2Br)cc1 | -3 | 4 | -1 | -17 | 56* | 2
Cc1cccc(C)c1NC(=O)CNC(=O)C(C)N1CCCCC1 (centres undefined) | -3 | 8 | · | · | · | 3
C=CC[C@@H]1Cc2c(Br)ccc(Br)c2[C@@H](CC=C)N1 | -6 | 4 | -19 | 9 | 61* | -1
Cc1cccc(NC(=S)NC(NC(=O)OCc2ccccc2)C(Cl)(Cl)Cl)c1 (centres undefined) | -8 | -5 | 57* | -25 | 4 | -2
CC(C)C[C@H]1CN(CCCC[C@@H]2CNC(=O)C(=O)N2CCc2ccccc2)C(=O)C(=O)N1CCc1ccccc1 | -3 | · | · | · | · | ·
CCCCn1c(-c2ccccc2C)nc2cc3[nH]c(=O)c(C(C)C)nc3cc21 | -10 | 8 | 30 | -6 | 9 | 0
Cn1c(CNc2ccc(Cl)cc2)nnc1SCC#N | -5 | 0 | -6 | 2 | 15 | -1

Source: PubChem BioAssay (Broad Institute)
